Data as given in ChEMBL document CHEMBL1151814, “Ambuic acid and torreyanic acid derivatives from the endolichenic fungus Pestalotiopsis sp” (J Nat Prod, 2009).
The source made the active and inactive calls. No cut-off for these calls is given here.

Tests used:
Assay type in all cases: functional, organism-based
Aspergillus fumigatus = assay: Antifungal activity against Aspergillus fumigatus ATCC 10894 after 48 hrs by NCCLS method
Outline: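 Mould grown on potato dextrose agar; inoculum from broth culture at 28 °C for 48 h, final 10^4 mycelial fragments/mL in PDB. Compounds serially diluted from 10 mg/mL DMSO stock, triplicate wells per NCCLS. Absorbance at 595 nm after incubation; IC50 from inhibition rate plotted versus concentration. Fluconazole positive control.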

Escherichia coli = assay: Antibacterial activity against Escherichia coli CGMCC 1.2340 after 24 hrs by NCCLS method; settings: CGMCC 1.2340, 24 h
Outline: (§1)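 Bacteria grown on Mueller-Hinton agar; inoculum from broth culture at 37 °C for 24 h, final suspension 10^6 cells/mL in MHB. Serial dilutions from 10 mg/mL DMSO stock, tested in triplicate per NCCLS recommendations. Absorbance read at 595 nm after incubation. Inhibition rate plotted against concentration to give IC50. Controls were antimicrobial peptide AMP and streptomycin.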

Streptococcus pneumoniae = assay: Antibacterial activity against Streptococcus pneumoniae CGMCC 1.1692 after 24 hrs by NCCLS method; settings: CGMCC 1.1692, 24 h; outline: as §1
Candida albicans = assay: Antifungal activity against Candida albicans ATCC 10231 after 48 hrs by NCCLS method; settings: ATCC 10231, 48 h
Outline: (§2)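 Yeasts grown on Sabouraud dextrose agar; inoculum from broth culture at 28 °C for 48 h, final suspension 10^5 cells/mL in SDB. Serial dilutions from 10 mg/mL DMSO stock in triplicate per NCCLS. A595 read after incubation; IC50 derived from inhibition rate versus concentration plot. Fluconazole served as positive control.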

Geotrichum candidum = assay: Antifungal activity against Geotrichum candidum AS2.498 after 48 hrs by NCCLS method; settings: AS2.498, 48 h; outline: as §2
Staphylococcus aureus = assay: Antibacterial activity against Staphylococcus aureus ATCC 6538 after 24 hrs by NCCLS method; settings: ATCC 6538, 24 h; outline: as §1

SMILES	IC50 (Escherichia coli)	IC50 (Streptococcus pneumoniae)	IC50 (Candida albicans)	IC50 (Geotrichum candidum)	IC50 (Staphylococcus aureus)	Activity (Aspergillus fumigatus)
CCCCCCCC1=C(CO)[C@@H](O)[C@H]2O[C@@]2(C/C=C(\C)C(=O)O)C1=O	> 50 µM	> 50 µM	> 50 µM	> 50 µM	> 50 µM	inactive
CCCCC/C=C/C1=C(CO)C(=O)C[C@](O)(C/C=C(\C)C(=O)O)[C@H]1O	> 50 µM	> 50 µM	> 50 µM	> 50 µM	> 50 µM	inactive
CCCCC/C=C/C1=C2COC(C)(C)O[C@H]2[C@H]2O[C@@]2(C/C=C(\C)C(=O)O)C1=O	> 50 µM	> 50 µM	> 50 µM	> 50 µM	> 50 µM	inactive
CCCCCC1O[C@H]2C3=C(C(=O)[C@@]4(C/C=C(\C)C(=O)O)OC4[C@H]3O)C1C1C(CCCCC)OC=C3C(=O)C4O[C@]4(C/C=C(\C)C(=O)O)C(=O)C312 (stereo not given in full)	> 50 µM	> 50 µM	> 50 µM	> 50 µM	> 50 µM	inactive

Second part, led by results:

IC50 (Escherichia coli)	IC50 (Streptococcus pneumoniae)	IC50 (Candida albicans)	IC50 (Geotrichum candidum)	IC50 (Staphylococcus aureus)	SMILES	Activity (Aspergillus fumigatus)
> 50 µM	> 50 µM	> 50 µM	> 50 µM	> 50 µM	CCC(=O)CC/C=C/C1=C(CO)[C@@H](O)[C@H]2O[C@@]2(C/C=C(\C)C(=O)O)C1=O	inactive
				27.8 µM	CCCCC/C=C/C1=C(COC(C)=O)[C@@H](O)[C@H]2O[C@@]2(C/C=C(\C)C(=O)O)C1=O	inactive
> 50 µM	> 50 µM	> 50 µM	> 50 µM	> 50 µM	CCC/C=C/C=C/C1=C(CO)[C@@H](O)[C@H]2O[C@@]2(C/C=C(\C)C(=O)O)C1=O	inactive
				43.9 µM	CCCCC/C=C/C1=C(CO)[C@H](O)[C@H]2O[C@@]2(C/C=C(\C)C(=O)O)C1=O [AMBUIC ACID]	inactive
